In ChEMBL document CHEMBL1122978, “Structure-activity relationship of estrogens: receptor affinity and estrogen antagonist activity of certain (E)- and (Z)-1,2,3-triaryl-2-propen-1-ones” (J Med Chem, 1985):
“And” between values parts separate entries of the source, which are not always exact repeats. Identical values can stand only once.

Experiments:
[1] = biological target: T1, Estrogen receptor (Mus musculus) (UniProt O08537+P19785); assay: Percentage inhibition of uterotrophic effects of estradiol in vivo following 100 ug i.p.; type: functional, organism-based; details: in the assay text read “s.c.” for “i.p.”
Outline: (§1)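 Antiuterotrophic test in immature female Swiss mice, 21-23 days old, 8-12 g. Each animal received 100 μg compound s.c. in propylene glycol-0.9% saline (1:1) daily for 3 days, with 1 μg E2 given at a separate site. Controls got E2 plus vehicle. Uterine weights were taken 24 h after the last dose. Activity computed as 100 × (W_ET − W_C)/(W_E − W_C).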

[2] = biological target: T1, Estrogen receptor (Mus musculus); assay: In vivo anti-uterotrophic activity in mice following 1 ug estradiol i.p.; type: functional, organism-based; details: in the assay text read “s.c.” for “i.p.”; outline: as §1
[3] = biological target: T1, Estrogen receptor (Mus musculus)
[4] = system: Estrogen receptor (Mus musculus); assay: Relative binding affinity calculated as the ratio of molar concentration of E2 and the triarylpropenones (TAP's) required to decrease [3H]E2 binding by 50%.
[5] = biological target: T1, Estrogen receptor (Mus musculus); assay: Uterotrophic activity as uterine weight gain in immature mice without E2 (number of animals); type: functional, tissue-based; details: Uterus
Outline: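 Uterotrophic test in immature female Swiss mice, 21-23 days old, 8-12 g. Dosing was 100 μg/animal s.c. in propylene glycol-0.9% saline (1:1) on three consecutive days, and controls got vehicle alone. Uteri were weighed at autopsy 24 h after the last injection. Group sizes are given per compound.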

[6] = biological target: T2, Estrogen receptor (Rattus norvegicus) (UniProt P06211+Q62986); assay: Uterotrophic activity as uterine weight gain in rats with concomitant E2 treatment; type: functional, tissue-based; details: Uterus
Outline: (§2)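 Immature female Charles Foster rats, 21-23 days old, 25-40 g, were dosed s.c. at 0.5-1000 μg/rat in propylene glycol-0.9% saline (1:1) for 3 consecutive days. Rats were given the compound either alone or with 1 μg E2 at another site. Uterine weight was measured 24 h after the last injection and reported as mean ± SD of at least six animals.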

[7] = biological target: T2, Estrogen receptor (Rattus norvegicus); assay: Uterotrophic activity as uterine weight gain without E2 in rats; type: functional, tissue-based; details: Uterus; outline: as §2

T1 sequence (O08537 whole entry, looked up): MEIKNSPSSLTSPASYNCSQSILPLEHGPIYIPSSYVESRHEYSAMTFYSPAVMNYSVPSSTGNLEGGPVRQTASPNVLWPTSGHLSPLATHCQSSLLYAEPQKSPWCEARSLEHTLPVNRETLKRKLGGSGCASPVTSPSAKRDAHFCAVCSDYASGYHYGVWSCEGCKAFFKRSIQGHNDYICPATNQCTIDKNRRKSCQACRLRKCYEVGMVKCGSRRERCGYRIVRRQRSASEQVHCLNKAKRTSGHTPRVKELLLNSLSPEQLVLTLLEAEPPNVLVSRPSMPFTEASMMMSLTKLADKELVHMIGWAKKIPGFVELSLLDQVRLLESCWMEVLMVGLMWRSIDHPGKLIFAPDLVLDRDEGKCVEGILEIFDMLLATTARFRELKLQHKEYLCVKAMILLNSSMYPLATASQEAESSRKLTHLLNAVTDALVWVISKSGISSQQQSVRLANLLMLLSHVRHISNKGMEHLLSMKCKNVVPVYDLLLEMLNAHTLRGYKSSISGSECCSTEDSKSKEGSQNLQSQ
T1 sequence (P19785 whole entry, looked up): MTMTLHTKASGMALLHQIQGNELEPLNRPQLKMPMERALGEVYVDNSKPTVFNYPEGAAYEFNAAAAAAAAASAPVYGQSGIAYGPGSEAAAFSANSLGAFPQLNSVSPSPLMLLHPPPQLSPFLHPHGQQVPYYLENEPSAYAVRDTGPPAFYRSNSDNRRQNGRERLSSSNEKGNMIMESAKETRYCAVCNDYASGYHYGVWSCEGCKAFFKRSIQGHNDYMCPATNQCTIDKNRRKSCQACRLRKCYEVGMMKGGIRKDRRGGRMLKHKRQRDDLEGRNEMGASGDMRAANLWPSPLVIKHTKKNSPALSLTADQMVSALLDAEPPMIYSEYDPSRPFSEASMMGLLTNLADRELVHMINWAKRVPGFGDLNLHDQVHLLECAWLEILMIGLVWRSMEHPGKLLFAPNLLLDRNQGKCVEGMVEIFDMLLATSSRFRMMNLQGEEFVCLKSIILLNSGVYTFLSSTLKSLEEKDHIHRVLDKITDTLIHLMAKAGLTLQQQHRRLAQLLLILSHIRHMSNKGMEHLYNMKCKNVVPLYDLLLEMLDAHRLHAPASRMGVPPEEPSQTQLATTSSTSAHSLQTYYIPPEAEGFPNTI

inhibition [1] [%]	Uterine weight [2] [mg]	Uterine weight [3]	RBA [4]	Uterine weight [5] [mg]	Uterine weight [6]	Uterine weight [7]	SMILES
47	16.5	5.6 mg	0.48	–	–	–	O=C(/C(=C\c1ccc(O)cc1)c1ccc(O)cc1)c1ccccc1
20	21.5	4.2 mg	0.28	–	–	–	CC(=O)Oc1ccc(/C(=C\c2ccccc2)C(=O)c2ccccc2)cc1
51	15.3	3 mg	< 0.001	–	–	–	O=C(/C(=C\c1ccccc1)c1ccccc1)c1ccccc1
44	16.9	5.5 mg	0.57	–	–	–	O=C(/C(=C/c1ccc(O)cc1)c1ccc(O)cc1)c1ccccc1
–	–	–	0.025	–	–	–	O=C(/C(=C/c1ccccc1)c1ccccc1)c1ccc(OCCN2CCCC2)cc1
36	18.5	–	2.02	9.7	–	–	O=C(/C(=C/c1ccccc1)c1ccccc1)c1ccc(O)cc1
58	14	14 mg	1.02	–	–	–	CC(=O)Oc1ccc(/C=C(/C(=O)c2ccc(OC(C)=O)cc2)c2ccccc2)cc1
55	14.7	4.1 mg	4.75	–	–	–	O=C(/C(=C\c1ccccc1)c1ccc(O)cc1)c1ccc(O)cc1
58	14	5 mg	0.22	–	–	–	O=C(/C(=C/c1ccc(O)cc1)c1ccccc1)c1ccccc1
52	15.3	3.5 mg	< 0.001	–	–	–	COc1ccc(/C(=C/c2ccccc2)C(=O)c2ccccc2)cc1
42	17.3	5.9 mg	0.42	–	–	–	CC(=O)Oc1ccc(/C=C(/C(=O)c2ccccc2)c2ccccc2)cc1
18	21.9	6.8 mg	0.37	–	–	–	O=C(/C(=C/c1ccccc1)c1ccc(O)cc1)c1ccc(O)cc1
52	15.3	4.6 mg	< 0.001	–	–	–	COc1ccc(/C=C(\C(=O)c2ccccc2)c2ccccc2)cc1
69	–	4.4 mg and 12 mg	0.55	–	53.6 mg [middle of 5 runs]	20.5 mg [middle of 5 runs]	O=C(/C(=C/c1ccc(O)cc1)c1ccc(O)cc1)c1ccc(O)cc1
–	–	–	0.002	–	–	–	O=C(/C(=C\c1ccccc1)c1ccccc1)c1ccc(OCCN2CCCC2)cc1
39	17.8	4.5 mg	0.24	–	–	–	CC(=O)Oc1ccc(/C(=C/c2ccccc2)C(=O)c2ccccc2)cc1
16	22.3	3.4 mg	0.4	–	–	–	O=C(/C(=C\c1ccc(O)cc1)c1ccccc1)c1ccc(O)cc1
48	16	4.8 mg	< 0.001	–	–	–	COc1ccc(C(=O)/C(=C\c2ccccc2)c2ccccc2)cc1
42	17.3	4.3 mg	0.09	–	–	–	COc1ccc(/C=C(/C(=O)c2ccccc2)c2ccccc2)cc1
36	18.4	2.9 mg	0.28	–	–	–	O=C(/C(=C/c1ccccc1)c1ccc(O)cc1)c1ccccc1
27	20.2	5 mg	< 0.001	–	–	–	COc1ccc(C(=O)/C(=C/c2ccccc2)c2ccccc2)cc1
51	15.4	4.4 mg	0.012	–	–	–	O=C(/C(=C/c1ccccc1)c1ccccc1)c1ccccc1
60	13.6	3.2 mg	< 0.001	–	–	–	O=C(/C(=C\c1ccccc1)c1ccccc1)c1ccc(O)cc1
36	18.5	4.7 mg	0.02	–	–	–	COc1ccc(/C(=C\c2ccccc2)C(=O)c2ccccc2)cc1
